Results: ChEMBL document CHEMBL1681697, “Simple phosphonic inhibitors of human neutrophil elastase” (Bioorg Med Chem Lett, 2011)
In brackets after ≈: the same amount, converted by molar mass.

Columns and labels:
[1] = target: Chymotrypsin-like elastase family member 1 (Sus scrofa) (UniProt P00772); experiment: Inhibition of porcine pancreatic elastase at 5 uM after 15 mins
In short: (§1)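 Single-point screen: each enzyme incubated with inhibitor at 37 °C, then residual activity measured. Inhibition below 5% was scored as no inhibition.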

[2] = target: T1, Neutrophil elastase (Homo sapiens) (UniProt P08246); experiment: Inhibition of human neutrophil elastase at 5 uM after 15 mins; in short: as §1
T1 sequence (whole entry): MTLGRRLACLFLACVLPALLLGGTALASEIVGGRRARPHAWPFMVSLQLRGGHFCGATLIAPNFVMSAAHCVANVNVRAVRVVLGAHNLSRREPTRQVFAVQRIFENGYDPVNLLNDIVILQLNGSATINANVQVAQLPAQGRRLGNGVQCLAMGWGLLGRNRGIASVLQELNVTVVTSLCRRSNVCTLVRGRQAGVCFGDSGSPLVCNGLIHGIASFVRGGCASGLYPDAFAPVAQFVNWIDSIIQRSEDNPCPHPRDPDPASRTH

[3] = Ratio of dissociation of enzyme-inhibitor-substrate complex to Ki for chymotrypsin
LoVo [4] = experiment: Antiproliferative activity against human multidrug-resistant LoVo cells assessed as growth inhibition at 100 ug/ml after 72 hrs; assay type: functional
A549 = experiment: Antiproliferative activity against human A549 cells assessed as growth inhibition at 100 ug/ml after 72 hrs; assay type: functional; details: A549, 72 h
MCF7 [5] = experiment: Antiproliferative activity against human MCF7 cells assessed as growth inhibition at 100 ug/ml after 72 hrs; assay type: functional; details: MCF7, 72 h
LoVo [6] = experiment: Antiproliferative activity against human LoVo cells after 72 hrs; assay type: functional, cell-based
[7] = Inhibition of trypsin at 5 uM after 15 mins; in short: as §1
LoVo [8] = experiment: Antiproliferative activity against human LoVo cells assessed as growth inhibition at 100 ug/ml after 72 hrs; assay type: functional
MCF7 [9] = experiment: Antiproliferative activity against human MCF7 cells after 72 hrs; assay type: functional, cell-based; details: MCF7, 72 h

Chymotrypsin-like elastase family member 1 (Sus scrofa), sequence (P00772 whole entry): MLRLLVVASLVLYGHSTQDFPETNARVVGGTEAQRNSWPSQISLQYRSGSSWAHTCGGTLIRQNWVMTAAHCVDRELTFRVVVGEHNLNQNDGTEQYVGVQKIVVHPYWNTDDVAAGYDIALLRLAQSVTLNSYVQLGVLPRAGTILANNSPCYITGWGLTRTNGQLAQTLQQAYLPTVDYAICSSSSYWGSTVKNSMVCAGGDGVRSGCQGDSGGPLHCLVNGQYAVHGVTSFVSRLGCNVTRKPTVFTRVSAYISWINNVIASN

SMILES | inhibition [1] | inhibition [2] | inhibition [7] | also measured
CCC(NC(=O)OCc1ccccc1)P(=O)(Oc1ccccc1)Oc1ccccc1 (centres undefined) | < 5% |  |  | 
CCC(NC(=O)OCc1ccccc1)P(=O)(Oc1ccc(C)cc1)Oc1ccc(C)cc1 (centres undefined) | < 5% | < 5% |  | 
CSc1ccc(OP(=O)(Oc2ccc(SC)cc2)[C@H](NC(=O)OCc2ccccc2)C(C)C)cc1 | < 5% |  |  | 
CSc1ccc(OP(=O)(Oc2ccc(SC)cc2)[C@@H](CC(C)C)NC(=O)OCc2ccccc2)cc1 | < 5% |  |  | 
CCC(NC(=O)OCc1ccccc1)P(=O)(Oc1ccc(Cl)cc1)Oc1ccc(Cl)cc1 (centres undefined) |  |  |  | Ratio [3]: < 50 M⁻¹ s⁻¹
CCC[C@@H](NC(=O)OCc1ccccc1)P(=O)(Oc1cccc(C)c1C)Oc1cccc(C)c1C | < 5% | < 5% |  | 
CCC(NC(=O)OCc1ccccc1)P(=O)(Oc1ccc(C(=O)OC)cc1)Oc1ccc(C(=O)OC)cc1 (centres undefined) |  |  |  | inhibition at 100 µg/mL (LoVo [4]): 38%; inhibition at 100 µg/mL (A549): 31%; inhibition at 100 µg/mL (MCF7 [5]): 49%; IC50 (LoVo [6]): 73 µg/mL (≈ 135 µM); Ratio [3]: 1070 M⁻¹ s⁻¹
CC(C)C[C@@H](NC(=O)OCc1ccccc1)P(=O)(Oc1ccc(Cl)cc1)Oc1ccc(Cl)cc1 | < 5% |  |  | 
CC(C)[C@@H](NC(=O)OCc1ccccc1)P(=O)(Oc1ccccc1)Oc1ccccc1 | < 5% | < 5% | < 5% | 
COc1ccc(OP(=O)(Oc2ccc(OC)cc2)[C@H](NC(=O)OCc2ccccc2)C(C)C)cc1 |  |  | < 5% | 
CC(C)[C@@H](NC(=O)OCc1ccccc1)P(=O)(Oc1ccc(C(C)(C)C)cc1)Oc1ccc(C(C)(C)C)cc1 | < 5% |  | < 5% | 
CCC(NC(=O)OCc1ccccc1)P(=O)(Oc1ccc(C(C)C)cc1)Oc1ccc(C(C)C)cc1 (centres undefined) |  |  | < 5% | 
COC(=O)c1ccc(OP(=O)(Oc2ccc(C(=O)OC)cc2)[C@@H](CC(C)C)NC(=O)OCc2ccccc2)cc1 |  |  |  | inhibition at 100 µg/mL (LoVo [8]): 22%; inhibition at 100 µg/mL (LoVo [4]): 6%; inhibition at 100 µg/mL (A549): 3%; inhibition at 100 µg/mL (MCF7 [5]): 8%; Ratio [3]: < 50 M⁻¹ s⁻¹
CC(C)[C@@H](NC(=O)OCc1ccccc1)P(=O)(Oc1ccc(C(C)(C)CC(C)(C)C)cc1)Oc1ccc(C(C)(C)CC(C)(C)C)cc1 | < 5% | < 5% | < 5% | 
CSc1ccc(OP(=O)(Oc2ccc(SC)cc2)[C@@H](C)NC(=O)OCc2ccccc2)cc1 | < 5% |  | < 5% | 
CCCC[C@@H](NC(=O)OCc1ccccc1)P(=O)(Oc1ccc(C(C)(C)C)cc1)Oc1ccc(C(C)(C)C)cc1 |  |  | < 5% | 
CCc1ccc(OP(=O)(Oc2ccc(CC)cc2)C(CC)NC(=O)OCc2ccccc2)cc1 (centres undefined) | < 5% |  |  | 
CC(C)c1ccc(OP(=O)(Oc2ccc(C(C)C)cc2)[C@@H](C)NC(=O)OCc2ccccc2)cc1 | < 5% |  | < 5% | 
CCC[C@@H](NC(=O)OCc1ccccc1)P(=O)(Oc1ccc(C(=O)OC)cc1)Oc1ccc(C(=O)OC)cc1 |  |  |  | inhibition at 100 µg/mL (LoVo [4]): 47%; inhibition at 100 µg/mL (A549): 40%; IC50 (MCF7 [9]): 52 µg/mL (≈ 93.6 µM); IC50 (LoVo [6]): 47 µg/mL (≈ 84.6 µM); Ratio [3]: < 50 M⁻¹ s⁻¹
Cc1ccc(C)c(OP(=O)(Oc2cc(C)ccc2C)[C@@H](CC(C)C)NC(=O)OCc2ccccc2)c1 |  | < 5% |  | 

SMILES | inhibition [1] | inhibition [2] | inhibition [7] | also measured
CCc1ccc(OP(=O)(Oc2ccc(CC)cc2)[C@@H](C)NC(=O)OCc2ccccc2)cc1 | < 5% |  | < 5% | 
CCC[C@@H](NC(=O)OCc1ccccc1)P(=O)(Oc1cc(C)c(C)c(C)c1)Oc1cc(C)c(C)c(C)c1 | < 5% | < 5% | < 5% | 
C[C@@H](NC(=O)OCc1ccccc1)P(=O)(Oc1ccccc1)Oc1ccccc1 | < 5% |  | < 5% | 
COC(=O)c1ccc(OP(=O)(Oc2ccc(C(=O)OC)cc2)[C@H](NC(=O)OCc2ccccc2)C(C)C)cc1 | < 5% |  |  | inhibition at 100 µg/mL (LoVo [4]): 54%; inhibition at 100 µg/mL (A549): 46%; IC50 (MCF7 [9]): 47 µg/mL (≈ 84.6 µM); IC50 (LoVo [6]): 32 µg/mL (≈ 57.6 µM); Ratio [3]: < 50 M⁻¹ s⁻¹
C[C@@H](NC(=O)OCc1ccccc1)P(=O)(Oc1ccc(C(C)(C)C)cc1)Oc1ccc(C(C)(C)C)cc1 |  |  | < 5% | 
CCc1ccc(OP(=O)(Oc2ccc(CC)cc2)[C@H](NC(=O)OCc2ccccc2)C(C)C)cc1 |  |  | < 5% | 
CC(C)(C)C(=O)Oc1ccc(S(=O)(=O)Nc2ccccc2C(=O)NCC(=O)O)cc1 [SIVELESTAT] |  |  |  | inhibition at 100 µg/mL (LoVo [8]): 20%; inhibition at 100 µg/mL (LoVo [4]): 15%; inhibition at 100 µg/mL (MCF7 [5]): 61%
CC(C)c1ccc(OP(=O)(Oc2ccc(C(C)C)cc2)[C@H](NC(=O)OCc2ccccc2)C(C)C)cc1 | < 5% | < 5% | < 5% | 
CCC(NC(=O)OCc1ccccc1)P(=O)(Oc1ccc(C)c(C)c1)Oc1ccc(C)c(C)c1 (centres undefined) | < 5% | < 5% |  | 
CCCC[C@@H](NC(=O)OCc1ccccc1)P(=O)(Oc1ccc(C(=O)OC)cc1)Oc1ccc(C(=O)OC)cc1 |  |  |  | Ratio [3]: < 50 M⁻¹ s⁻¹
CC(C)[C@@H](NC(=O)OCc1ccccc1)P(=O)(Oc1ccc(S(C)(=O)=O)cc1)Oc1ccc(S(C)(=O)=O)cc1 |  |  |  | inhibition at 100 µg/mL (LoVo [8]): 15%; inhibition at 100 µg/mL (A549): 5%; inhibition at 100 µg/mL (MCF7 [5]): 19%; Ratio [3]: 707 M⁻¹ s⁻¹
Cc1ccccc1OP(=O)(Oc1ccccc1C)[C@@H](CC(C)C)NC(=O)OCc1ccccc1 | < 5% |  |  | 
Cc1ccc(C)c(OP(=O)(Oc2cc(C)ccc2C)[C@H](NC(=O)OCc2ccccc2)C(C)C)c1 | < 5% | < 5% | < 5% | 
CCC[C@@H](NC(=O)OCc1ccccc1)P(=O)(Oc1ccc(OC)cc1)Oc1ccc(OC)cc1 | < 5% | < 5% |  | 
COc1ccc(OP(=O)(Oc2ccc(OC)cc2)[C@@H](CC(C)C)NC(=O)OCc2ccccc2)cc1 |  | < 5% |  | 
CCC[C@@H](NC(=O)OCc1ccccc1)P(=O)(Oc1cc(C)cc(C)c1C)Oc1cc(C)cc(C)c1C | < 5% | < 5% |  | 
CCCC[C@@H](NC(=O)OCc1ccccc1)P(=O)(Oc1ccccc1)Oc1ccccc1 | < 5% |  | < 5% | 
COC(=O)c1ccc(OP(=O)(Oc2ccc(C(=O)OC)cc2)[C@@H](C)NC(=O)OCc2ccccc2)cc1 |  |  |  | inhibition at 100 µg/mL (LoVo [4]): 46%; inhibition at 100 µg/mL (A549): 25%; IC50 (MCF7 [9]): 40 µg/mL (≈ 75.8 µM); IC50 (LoVo [6]): 47 µg/mL (≈ 89.1 µM); Ratio [3]: 1530 M⁻¹ s⁻¹
CCC(NC(=O)OCc1ccccc1)P(=O)(Oc1ccc(C(C)(C)C)cc1)Oc1ccc(C(C)(C)C)cc1 (centres undefined) | < 5% | < 5% |  | 
CCCC[C@@H](NC(=O)OCc1ccccc1)P(=O)(Oc1ccc(SC)cc1)Oc1ccc(SC)cc1 | < 5% | < 5% |  | 
